Hits are enriched below; roughly 3.7% of the tested compounds scored in any of these assays.
KCNQ1 block = inhibitors of human KCNQ1 potassium channel | CHO-K1 KCNQ1, FluxOR thallium flux fluorescence; hits give high values | B-score at 10 µM | AID 2642 | P51787 | actives 1.3% (n = 310,000);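 active means compounds whose thallium flux B-score, printed positive for inhibition, exceeds three library SD while starting fluorescence stays within three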;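 further: channel opened by potassium depolarization with thallium stimulus after 20 min compound exposure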
Target sequence (P51787 whole entry, looked up): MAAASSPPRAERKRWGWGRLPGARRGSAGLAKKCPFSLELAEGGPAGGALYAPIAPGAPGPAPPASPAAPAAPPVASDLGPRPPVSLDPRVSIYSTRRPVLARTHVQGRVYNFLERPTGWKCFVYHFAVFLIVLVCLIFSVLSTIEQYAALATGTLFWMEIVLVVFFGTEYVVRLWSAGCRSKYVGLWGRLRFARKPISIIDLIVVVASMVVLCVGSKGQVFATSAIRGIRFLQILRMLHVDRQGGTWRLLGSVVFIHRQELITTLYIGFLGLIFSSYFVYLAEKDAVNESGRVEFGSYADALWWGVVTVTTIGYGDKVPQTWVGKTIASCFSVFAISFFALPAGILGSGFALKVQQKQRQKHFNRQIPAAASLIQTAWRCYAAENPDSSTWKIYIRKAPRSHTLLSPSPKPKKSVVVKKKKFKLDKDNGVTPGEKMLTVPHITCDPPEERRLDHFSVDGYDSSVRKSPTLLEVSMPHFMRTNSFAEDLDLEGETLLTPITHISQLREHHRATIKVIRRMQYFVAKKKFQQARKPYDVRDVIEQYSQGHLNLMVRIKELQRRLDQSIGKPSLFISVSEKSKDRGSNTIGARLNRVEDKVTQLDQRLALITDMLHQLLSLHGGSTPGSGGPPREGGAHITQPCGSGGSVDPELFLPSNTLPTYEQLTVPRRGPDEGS
Kir21 inh = blocks the mouse Kir2.1 inward-rectifier potassium channel; B-score at 10 µM; HEK293-Kir2.1, FluxOR thallium flux fluorescence; hits give low values; actives 0.85% (n = 310,000); P35561;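 active means fluorescence ratio B-score at or below minus 3 SD of library scores, with starting-brightness B-score within 2 SD, cut at about -4.2 in these data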;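 further: channel flux triggered by added potassium and thallium sulfate stimulus; B-score of peak minus minimum fluorescence over baseline after thallium stimulus; more negative B-score means stronger Kir2.1 block with less thallium influx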
KCNQ1 act = potentiators or activators of human KCNQ1 potassium channel; actives 0.35% (n = 310,000); CHO-K1 KCNQ1, thallium flux FluxOR fluorescence; hits give high values; AID 2648; B-score at 10 µM; P51787;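 active means fluorescence ratio B-score, a plate-corrected score, at least three library SD, with initial intensity B-score within 5 SD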
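Schedule – 37 °C overnight plating, 90-min dark dye load, 20-min compound pretreatment · System – stable KCNQ1 CHO-K1 line · Probe or stimulus – thallium- and potassium-containing depolarizing buffer · Measured by – kinetic FluxOR fluorescence, 10 s baseline plus 110 s post-stimulus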
KCNK9 inh = blocks the human KCNK9 two-pore domain potassium channel; Q9NPC2; HEK293 KCNK9, FluxOR thallium flux fluorescence; hits give low values; B-score at 10 µM; actives 1.2% (n = 310,000);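 active means ratio B-score over 3 SD below the library mean, with starting fluorescence within 5 SD of its mean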;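 further: negative B-score means less thallium flux so channel inhibition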
KCNK3 inh = human KCNK3 channel inhibition, primary screen. O14649. CHO-KCNK3 thallium flux, FluxOR fluorescence; hits give low values. B-score at 10 µM. actives 0.84% (n = 340,000);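 active means B-score under library mean minus 4 SD, starting fluorescence ratio at most library mean plus 5 SD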;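 further: more negative B-score means stronger inhibition of thallium flux through KCNK3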
hERG rescue = shields human hERG channel from block by proarrhythmic agents; CHO-hERG, FluxOR thallium flux, dofetilide IC70 present; activation (rescue from dofetilide block), less the hit threshold, % at 10 µM; actives 0.51% (n = 310,000); AID 1511;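 active means activation above the mean of controls blocked by dofetilide plus 5 SD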;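 further: thallium influx through hERG after potassium depolarization seen as dye fluorescence rise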
KCNK9 inh conf = confirmation of human KCNK9 potassium channel inhibitors | shares compounds with KCNK9 inh | inhibition, % at 10 µM | actives 43% (n = 4,900) | AID 492992 | HEK293 KCNK9 cells, FluxOR thallium flux fluorescence;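 active means thallium signal inhibited by more than 5 SD of the compound-free buffer control wells, on both duplicate plates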
Kir2-1 spec = tests whether KCNK9 modulators also affect mouse Kir2.1 | actives 4% (n = 4,900) | shares compounds with KCNK9 inh | inhibition, % at 10 µM | Kir2.1 cells, FluxOR thallium flux fluorescence;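 active means thallium signal drop more than 5 SD beyond the mean of the no-compound control wells, seen in both duplicate plates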;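 further: signal is fluorescence rise after thallium addition divided by baseline fluorescence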
KCNK9 uninduced = non-induced cell nonspecific activity of KCNK9 modulators | shares compounds with KCNK9 inh | non-induced KCNK9-HEK293, FluxOR thallium flux | inhibition, % at 10 µM | actives 40% (n = 4,900);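 active means thallium signal drop beyond 5 SD of the untreated control mean, on both duplicate plates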
Numbers stand for hits; – = inactive; · = no result given.

SMILES | KCNQ1 block | Kir21 inh | KCNQ1 act | KCNK9 inh | KCNK3 inh | hERG rescue | KCNK9 inh conf | Kir2-1 spec | KCNK9 uninduced
COc1ccc(NC(=O)N(CCc2ccccc2)Cc2cc3c(C)cc(C)cc3[nH]c2=O)cc1 | – | – | – | – | – | – | – | – | –
CCOC(=O)c1sc(-c2ccc(F)cc2)cc1NC(=O)Nc1ccccc1OC | – | – | – | – | – | – | · | · | ·
COc1cccc(CN2CCN(Cc3ccccc3C(F)(F)F)CC2)c1 | – | – | – | – | – | – | – | – | –
CCCc1cc(=O)[nH]c(SCC(=O)Nc2c(C)n(C)n(-c3ccccc3)c2=O)n1 | · | · | · | · | – | · | · | · | ·
CN(C)CCCN(C(=O)c1ccc(C(=O)c2ccccc2)cc1)c1nc2c(F)cccc2s1 | – | – | – | – | – | – | – | – | –
CCOC(=O)C1C(=O)C=C(c2ccc(C)cc2)CC1c1ccccc1 (stereo not drawn) | – | – | – | – | – | – | · | · | ·
CC(C)CCn1c(=O)c2ccccc2n2c(CN(C)Cc3ccccc3)nnc12 | – | – | – | – | – | – | – | – | –
CCn1c(SCC(=O)Nc2ccc(N3CCOCC3)cc2)nnc1-c1ccncc1 | – | – | – | – | – | – | · | · | ·
O=C(NCCN1C(=O)S/C(=C\c2ccccc2F)C1=O)C1=COCCO1 | – | – | – | – | – | – | · | · | ·
COc1cc(C)ccc1OCCCCOc1ccccc1C(C)=O | – | – | – | – | – | – | – | – | –
COc1ccc(CC(=O)Nc2nc(-c3cc(OC)ccc3OC)cs2)cc1 | – | – | – | – | – | – | · | · | ·
CC/C(=N\NC(=S)Nc1cccc(C)c1)c1ccccc1 | – | – | 12 | – | – | 6.9 | – | – | –
CCNC(=O)CON=C1c2ccccc2-c2ccccc21 | – | – | – | – | – | – | · | · | ·
Cc1ccc(NC(=O)c2cccc3c2C(=O)N(C2CCCCC2)C3)c(Cl)c1 | – | – | – | -18 | – | – | 55.5% | – | 43.5%
COc1ccc(-c2sc(NC(C)=O)nc2-c2ccccc2)cc1 | – | – | – | – | – | – | · | · | ·
Cc1ccc(S(=O)(=O)N(C)c2ccc(C(=O)N3CCc4ccccc4C3)cc2)cc1 | – | – | – | – | – | – | – | – | –
CN(C)C(=O)CCc1ccc2c3c([nH]c2c1)[C@]1(CCC2CCCC2)[C@@H](C(=O)N2CCOCC2)C[C@H](CC(=O)NCCC2=CCCCC2)C(=O)N1CC3 | · | · | · | · | – | · | · | · | ·
N#CC1=C(SCC(=O)NC2CC2)NC(=O)C(C#N)C12CCCCC2 (stereo not drawn) | – | – | – | – | – | – | · | · | ·
COc1cccc(CN2CCC(Oc3ccc(C(=O)N4CCCCC4)cc3)CC2)c1O | – | – | – | – | – | – | · | · | ·
CC(=O)Nc1cccc(OCC(=O)Nc2cccc(S(=O)(=O)N3CCCC3)c2)c1 | · | · | · | · | – | · | · | · | ·
COc1ccc(NC(=O)c2ccccc2-c2ccccc2C(=O)O)cc1 | – | – | – | – | – | – | · | · | ·
Cc1cc(C)c(-n2nnnc2SC(C)C)c(C)c1 | – | – | – | -11 | – | – | 54% | – | 42%
CN(C)c1ccc(C(=O)Nc2nc3c(s2)CCCC3)cc1 | – | – | – | – | – | – | · | · | ·
Cc1cc(C(=O)NC2CCCN(Cc3ccc(Cl)cc3)C2)n(C)n1 (stereo not drawn) | – | – | – | – | – | – | · | · | ·
COc1ccc(OC)c(S(=O)(=O)NCc2cn3c(C)csc3n2)c1 | – | – | – | – | – | – | · | · | ·
SMILES | KCNQ1 block | Kir21 inh | KCNQ1 act | KCNK9 inh | KCNK3 inh | hERG rescue | KCNK9 inh conf | Kir2-1 spec | KCNK9 uninduced
Cc1ccc(NC(=O)CC(N)=S)cc1 | – | – | – | – | – | – | · | · | ·
COc1cc(/C=C2\C(=N)N3N=C(S(C)(=O)=O)SC3=NC2=O)cc(OC)c1OCCOc1cccc(C)c1 | – | – | – | – | – | – | – | – | –
Cc1nc(N2CCC(C)CC2)c2nnn(Cc3ccccc3)c2n1 | – | – | – | – | – | – | – | – | –
CN1CCCC(OC(=O)c2ccc(C(C)(C)C)cc2)C1 (stereo not drawn) | – | – | – | – | – | – | · | · | ·
O=S(=O)(Nc1nc2ccccc2nc1NCC1CCCO1)c1cc(Cl)ccc1Cl (stereo not drawn) | – | – | – | – | – | – | · | · | ·
CCOC(=O)C1=C(CC)Nc2ccccc2N/C1=N\S(=O)(=O)c1ccc2ccccc2c1 | – | – | – | – | – | – | – | – | –
CC1c2cccn2CCN1S(=O)(=O)c1ccccc1 (stereo not drawn) | · | · | · | · | – | · | · | · | ·
O=C1NCCCC1C(=O)N/N=C/c1cccc(O)c1 (stereo not drawn) | – | – | – | – | – | – | · | · | ·
Cc1ccc(OCC(O)CN2CCN(Cc3ccc4c(c3)OCO4)CC2)cc1C (stereo not drawn) | – | – | – | – | – | – | · | · | ·
CCCN(C(=O)Cc1csc(-c2ccccc2)n1)C1CCS(=O)(=O)C1 (stereo not drawn) | · | · | · | · | – | · | · | · | ·
O=c1cc(N2CCCCC2)c(-c2ccccc2)nn1Cc1ccc(Cl)cc1Cl | 9 | – | – | -20.8 | – | – | 80.0% | – | 45.5%
CCCOc1ccc(Cc2c(Cl)nc(SC)nc2OC)cc1 | – | – | – | – | – | – | – | – | –
O=C(CCCOc1ccccc1)NC1CCCc2ccccc21 (stereo not drawn) | – | – | – | – | – | – | – | – | –
CN(C)c1ccccc1C(=O)N1CCCC(C(=O)c2ccc3ccccc3c2)C1 (stereo not drawn) | – | – | – | – | – | – | – | – | –
COc1ccc(CNS(=O)(=O)c2ccc(F)c(C(=O)Nc3ccccc3OC)c2)cc1 | – | – | – | – | – | – | · | · | ·
Cc1ccc(NC(=O)CSCC(=O)Nc2cc(C(F)(F)F)ccc2N2CCOCC2)cc1 | – | – | – | – | – | – | · | · | ·
Cc1sc2ncnc(N3CCC(C(=O)N4CC(C)SC4=Nc4ccc(Cl)cc4)CC3)c2c1C (stereo not drawn) | · | · | · | · | – | · | · | · | ·
OCCNc1nc(N2CCCCC2)nc2ccccc12 | – | – | – | – | – | – | · | · | ·
Fc1ccc(COc2ccccc2CNCc2ccncc2)cc1 | – | – | – | – | – | – | · | · | ·
CN1N=C(c2ccc(Cl)cc2)CC(c2ccc(Cl)cc2)C1=O (stereo not drawn) | – | – | – | -11 | – | – | 38% | – | 40%
Cc1ccc(S(=O)(=O)Nc2ccccc2-c2nc3ccccc3[nH]c2=O)cc1 | · | · | · | · | – | · | · | · | ·
OCc1ccccc1OCCCN1CCC(Cc2ccccc2)CC1 | – | – | – | – | – | – | · | · | ·
O=C(c1ccco1)N1CCC(c2nc3ccccc3[nH]2)CC1 | – | – | – | – | – | – | · | · | ·
